Experimental data from ChEMBL document CHEMBL4689842, “EUbOPEN Chemogenomics Library wave 1” (2021).

System: U2OS
Assay: Multiplex assay against U2OS
Assay type: toxicity, cell-based
Details: human
Method in brief: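 Phenotypes for tubulin, mitochondrial mass and membrane permeability are expressed as per cents of healthy-nucleus cells. Cells were stained live at seeding with Hoechst33342, BioTracker Green Microtubule Cytoskeleton Dye, MitoTracker Red and Annexin V Alexa Fluor 680, then imaged after compound addition on a CQ1 microscope at 37°C and 5% CO2. Machine-learning gating in CellPathfinder separated Hoechst high-intensity objects from normal cells, divided normal cells by nuclear state (healthy, pyknosed, fragmented) and divided pyknosed cells into mitotic or apoptotic.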

[1] = 12 h, 1 µM, compound concentration 1 uM, replicate 1
[2] = 12 h, 1 µM, compound concentration 1 uM, replicate 2
[3] = 12 h, 10 µM, compound concentration 10 uM, replicate 1
[4] = 12 h, 10 µM, compound concentration 10 uM, replicate 2
[5] = 24 h, 1 µM, compound concentration 1 uM, replicate 1
[6] = 24 h, 1 µM, compound concentration 1 uM, replicate 2
[7] = 24 h, 10 µM, compound concentration 10 uM, replicate 1
[8] = 24 h, 10 µM, compound concentration 10 uM, replicate 2
[9] = 48 h, 1 µM, compound concentration 1 uM, replicate 1
[10] = 48 h, 1 µM, compound concentration 1 uM, replicate 2
[11] = 48 h, 10 µM, compound concentration 10 uM, replicate 1
[12] = 48 h, 10 µM, compound concentration 10 uM, replicate 2

## Cc1ccc(C(=O)Nc2cccc(C(F)(F)F)c2)cc1Nc1nc(-c2cccnc2)nc2c1cnn2C
[1]
  Population Apoptotic (%): 41%
  Population Fragmented Nuclei (%): 18%
  Population Healthy Nuclei (%): 63%
  Population Hoechst High Intensity Objects (%): 10%
  Population Membrane Permeable-Phenotype (%): 8%
  Population Mitochondria Different-Phenotype (%): 12%
  Population Mitotic Cells (%): 58%
  Population Normal (%): 89%
  Population Pyknosed Nuclei (%): 18%
  Population Tubulin-Different-Phenotype (%): 13%
  Total Cell Count: 151
[2]
  Population Apoptotic (%): 50%
  Population Fragmented Nuclei (%): 14%
  Population Healthy Nuclei (%): 73%
  Population Hoechst High Intensity Objects (%): 3%
  Population Membrane Permeable-Phenotype (%): 6%
  Population Mitochondria Different-Phenotype (%): 25%
  Population Mitotic Cells (%): 50%
  Population Normal (%): 96%
  Population Pyknosed Nuclei (%): 12%
  Population Tubulin-Different-Phenotype (%): 14%
  Total Cell Count: 101
[3]
  Population Apoptotic (%): 69%
  Population Fragmented Nuclei (%): 13%
  Population Healthy Nuclei (%): 48%
  Population Hoechst High Intensity Objects (%): 6%
  Population Membrane Permeable-Phenotype (%): 53%
  Population Mitochondria Different-Phenotype (%): 87%
  Population Mitotic Cells (%): 30%
  Population Normal (%): 93%
  Population Pyknosed Nuclei (%): 38%
  Population Tubulin-Different-Phenotype (%): 98%
  Total Cell Count: 147
[4]
  Population Apoptotic (%): 61%
  Population Fragmented Nuclei (%): 18%
  Population Healthy Nuclei (%): 42%
  Population Hoechst High Intensity Objects (%): 8%
  Population Membrane Permeable-Phenotype (%): 78%
  Population Mitochondria Different-Phenotype (%): 92%
  Population Mitotic Cells (%): 38%
  Population Normal (%): 91%
  Population Pyknosed Nuclei (%): 39%
  Population Tubulin-Different-Phenotype (%): 100%
  Total Cell Count: 66
[5]
  Population Apoptotic (%): 42%
  Population Fragmented Nuclei (%): 10%
  Population Healthy Nuclei (%): 75%
  Population Hoechst High Intensity Objects (%): 9%
  Population Membrane Permeable-Phenotype (%): 2%
  Population Mitochondria Different-Phenotype (%): 14%
  Population Mitotic Cells (%): 57%
  Population Normal (%): 90%
  Population Pyknosed Nuclei (%): 13%
  Population Tubulin-Different-Phenotype (%): 8%
  Total Cell Count: 153
[6]
  Population Apoptotic (%): 27%
  Population Fragmented Nuclei (%): 12%
  Population Healthy Nuclei (%): 72%
  Population Hoechst High Intensity Objects (%): 3%
  Population Membrane Permeable-Phenotype (%): 7%
  Population Mitochondria Different-Phenotype (%): 29%
  Population Mitotic Cells (%): 72%
  Population Normal (%): 96%
  Population Pyknosed Nuclei (%): 14%
  Population Tubulin-Different-Phenotype (%): 16%
  Total Cell Count: 101
[7]
  Population Healthy Nuclei (%): 16%
  Population Hoechst High Intensity Objects (%): 4%
  Population Membrane Permeable-Phenotype (%): 80%
  Population Mitochondria Different-Phenotype (%): 100%
  Population Mitotic Cells (%): 10%
  Population Normal (%): 95%
  Population Pyknosed Nuclei (%): 57%
  Total Cell Count: 166
[8]
  Population Apoptotic (%): 90%
  Population Fragmented Nuclei (%): 26%
  Population Healthy Nuclei (%): 11%
  Population Hoechst High Intensity Objects (%): 20%
  Population Membrane Permeable-Phenotype (%): 100%
  Population Mitochondria Different-Phenotype (%): 75%
  Population Mitotic Cells (%): 9%
  Population Normal (%): 79%
  Population Pyknosed Nuclei (%): 61%
  Population Tubulin-Different-Phenotype (%): 100%
  Total Cell Count: 77
[9]
  Population Apoptotic (%): 58%
  Population Fragmented Nuclei (%): 11%
  Population Healthy Nuclei (%): 80%
  Population Hoechst High Intensity Objects (%): 4%
  Population Membrane Permeable-Phenotype (%): 6%
  Population Mitochondria Different-Phenotype (%): 22%
  Population Mitotic Cells (%): 41%
  Population Normal (%): 95%
  Population Pyknosed Nuclei (%): 8%
  Population Tubulin-Different-Phenotype (%): 10%
  Total Cell Count: 140
[10]
  Population Apoptotic (%): 70%
  Population Fragmented Nuclei (%): 7%
  Population Healthy Nuclei (%): 78%
  Population Hoechst High Intensity Objects (%): 10%
  Population Membrane Permeable-Phenotype (%): 11%
  Population Mitochondria Different-Phenotype (%): 29%
  Population Mitotic Cells (%): 30%
  Population Normal (%): 89%
  Population Pyknosed Nuclei (%): 14%
  Population Tubulin-Different-Phenotype (%): 22%
  Total Cell Count: 93
[11]
  Population Apoptotic (%): 96%
  Population Fragmented Nuclei (%): 35%
  Population Healthy Nuclei (%): 10%
  Population Hoechst High Intensity Objects (%): 10%
  Population Membrane Permeable-Phenotype (%): 100%
  Population Mitochondria Different-Phenotype (%): 100%
  Population Mitotic Cells (%): 3%
  Population Normal (%): 90%
  Population Pyknosed Nuclei (%): 54%
  Population Tubulin-Different-Phenotype (%): 100%
  Total Cell Count: 219
[12]
  Population Apoptotic (%): 100%
  Population Fragmented Nuclei (%): 25%
  Population Healthy Nuclei (%): 21%
  Population Hoechst High Intensity Objects (%): 28%
  Population Mitotic Cells (%): 0%
  Population Normal (%): 71%
  Population Pyknosed Nuclei (%): 53%
  Total Cell Count: 77
